ChEMBL document CHEMBL1131450, “Synthesis and antitumor evaluation of 2,5-disubstituted-indazolo[4, 3-gh]isoquinolin-6(2H)-ones (9-aza-anthrapyrazoles)” (J Med Chem, 1998)
Converted amounts (≈) assume the structure as drawn.

Experiments:
LoVo [1] = assay: In vitro cytotoxicity on human colon adenocarcinoma (LoVo ) tumor cell line.; format: functional, cell-based
LoVo [2] = assay: Resistance index measured as the ratio of IC50 of LoVo/Dx cell line to that of LoVo cell line.; format: functional, Homo sapiens
MX1 [3] = assay: In vivo antitumor activity was measured on MX-1 human mammary carcinoma cells. TWI%=tumor weight inhibition. Optimal dose 27 mg/kg/day.; format: functional
P388 [4] = assay: In vivo antitumor activity was measured on systemic P388 murine leukemia cells. Optimal dose 24 mg/kg/day.; format: functional, Mus musculus
Procedure, shortened: (§1)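 CD2F1 male mice given 10⁶ P388 leukemia cells iv (day 0); drug given iv on days 1, 4 and 7. Survival expressed as T/C% = median survival time of treated / median survival of controls × 100, reported at optimal dose (mg/kg/day) or maximum tested dose.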

LoVo/Dx (Homo sapiens) = assay: cells
P388 [5] = assay: In vivo antitumor activity was measured on systemic P388 murine leukemia cells. Optimal dose 7.5 mg/kg/day.; format: functional, Mus musculus; procedure, shortened: as §1
MX1 [6] = assay: In vivo antitumor activity was measured on MX-1 human mammary carcinoma cells. TWI%=tumor weight inhibition. Optimal dose 10 mg/kg/day.; format: functional
P388 [7] = assay: In vivo antitumor activity was measured on systemic P388 murine leukemia cells. Maximum tested dose 40 mg/kg/day.; format: functional, Mus musculus; procedure, shortened: as §1
MX1 [8] = assay: In vivo antitumor activity was measured on MX-1 human mammary carcinoma cells. TWI%=tumor weight inhibition. Optimal dose 90 mg/kg/day.; format: functional
MX1 [9] = assay: In vivo antitumor activity was measured on MX-1 human mammary carcinoma cells. TWI%=tumor weight inhibition. Optimal dose 150 mg/kg/day.; format: functional
MX1 [10] = assay: In vivo antitumor activity was measured on MX-1 human mammary carcinoma cells. TWI%=tumor weight inhibition. Optimal dose 40 mg/kg/day.; format: functional
P388 [11] = assay: In vivo antitumor activity was measured on systemic P388 murine leukemia cells. Maximum tested dose 12 mg/kg/day.; format: functional, Mus musculus; procedure, shortened: as §1
P388 [12] = format: functional, Mus musculus
MX1 [13] = assay: In vivo antitumor activity was measured on MX-1 human mammary carcinoma cells. TWI%=tumor weight inhibition. Optimal dose 12 mg/kg/day.; format: functional
MX1 [14] = assay: In vivo antitumor activity was measured on MX-1 human mammary carcinoma cells. TWI%=tumor weight inhibition. Optimal dose 20 mg/kg/day.; format: functional
MX1 [15] = assay: In vivo antitumor activity was measured on MX-1 human mammary carcinoma cells. TWI%=tumor weight inhibition. Optimal dose 2 mg/kg/day.; format: functional
P388 [16] = assay: In vivo antitumor activity was measured on systemic P388 murine leukemia cells. Optimal dose 4 mg/kg/day.; format: functional, Mus musculus; procedure, shortened: as §1
P388 [17] = assay: In vivo antitumor activity was measured on systemic P388 murine leukemia cells. Optimal dose 6 mg/kg/day.; format: functional, Mus musculus; procedure, shortened: as §1
MX1 [18] = assay: In vivo antitumor activity was measured on MX-1 human mammary carcinoma cells. TWI%=tumor weight inhibition. Optimal dose 9 mg/kg/day.; format: functional
P388 [19] = assay: In vivo antitumor activity was measured on systemic P388 murine leukemia cells. Maximum tested dose 60 (mg/kg/day); format: functional, Mus musculus; procedure, shortened: as §1
MX1 [20] = assay: In vivo antitumor activity was measured on MX-1 human mammary carcinoma cells. TWI%=tumor weight inhibition. Optimal dose 6 mg/kg/day.; format: functional
P388 [21] = assay: In vivo antitumor activity was measured on systemic P388 murine leukemia cells. Optimal dose 3 mg/kg/day.; format: functional, Mus musculus; procedure, shortened: as §1
MX1 [22] = assay: Antitumor activity was measured on MX-1 human mammary carcinoma cells. TWI%=tumor weight inhibition. Optimal dose at 7.5 mg/kg/day; format: functional
P388 [23] = assay: In vivo antitumor activity was measured on systemic P388 murine leukemia cells. Optimal dose at 7.5 mg/kg/day; format: functional, Mus musculus; procedure, shortened: as §1
P388 [24] = assay: In vivo antitumor activity was measured on systemic P388 murine leukemia cells. Optimal dose at 3 mg/kg/day; format: functional, Mus musculus; procedure, shortened: as §1
MX1 [25] = assay: In vivo antitumor activity was measured on MX-1 human mammary carcinoma cells. TWI%=tumor weight inhibition. Optimal dose at 3 mg/kg/day; format: functional
P388 [26] = assay: In vivo antitumor activity was measured on systemic P388 murine leukemia cells. Optimal dose 75 mg/kg/day.; format: functional, Mus musculus; settings: in the assay text read “7.5 mg/kg/day” for “75 mg/kg/day”; procedure, shortened: as §1
MX1 [27] = assay: In vivo antitumor activity was measured on MX-1 human mammary carcinoma cells. TWI%=tumor weight inhibition. Optimal dose 17.5 mg/kg/day.; format: functional

IC50 (LoVo/Dx (Homo sapiens)) | SMILES | IC50 (LoVo [1]) | RI (LoVo [2]) | other results
3.63 µg/mL (≈ 8.63 µM) | CN(C)CCn1nc2c3c(c(NCCN4CCOCC4)ccc31)C(=O)c1ccncc1-2 | 1.35 µg/mL (≈ 3.21 µM) | 2.7 | TWI (MX1 [3]): 48%; T/C (P388 [4]): 256%
90 µg/mL (≈ 220 µM) | CN(C)CCCn1nc2c3c(c(NCCNCCO)ccc31)C(=O)c1ccncc1-2 | 0.3 µg/mL (≈ 0.734 µM) | 300 | T/C (P388 [5]): 166%; TWI (MX1 [6]): 98%
> 100 µg/mL | CN(C)CCn1nc2c3c(c(NCCN(CCO)CCO)ccc31)C(=O)c1ccncc1-2 | 2.13 µg/mL (≈ 4.86 µM) | >47 | T/C (P388 [7]): 175%; TWI (MX1 [8]): 97%
> 100 µg/mL | NCCn1nc2c3c(c(NCCN(CCO)CCO)ccc31)C(=O)c1ccncc1-2 | 46.4 µg/mL (≈ 113 µM) | 2.1 | T/C (P388 [5]): 194%; TWI (MX1 [9]): 50%
15.7 µg/mL (≈ 41.5 µM) | CCN(CC)CCNc1ccc2c3c(nn2CCN)-c2cnccc2C(=O)c13 | 0.52 µg/mL (≈ 1.37 µM) | 30 | TWI (MX1 [10]): 51%; T/C (P388 [11]): 147%
> 100 µg/mL | CN(C)CCNc1ccc2c3c(nn2CCO)-c2cnccc2C(=O)c13 | 18.5 µg/mL (≈ 52.6 µM) | >5.4 | T/C (P388 [7]): 112%; TWI (MX1 [8]): 16%
1.55 µg/mL (≈ 3.79 µM) | CN(C)CCn1nc2c3c(c(NCCN(C)CCO)ccc31)C(=O)c1ccncc1-2 | 0.049 µg/mL (≈ 0.12 µM) | 31.6 | T/C (P388 [12]): 280%; TWI (MX1 [13]): 75%
> 100 µg/mL | NCCNc1ccc2c3c(nn2CCNCCO)-c2cnccc2C(=O)c13 | 2.17 µg/mL (≈ 5.92 µM) | >46 | TWI (MX1 [14]): 74%; T/C (P388 [12]): 175%
1 µg/mL (≈ 2.64 µM) | CN(C)CCNc1ccc2c3c(nn2CCN(C)C)-c2cnccc2C(=O)c13 | 0.35 µg/mL (≈ 0.925 µM) | 2.8 | TWI (MX1 [15]): 56%; T/C (P388 [16]): 381%
41.2 µg/mL (≈ 104 µM) | CN(C)CCn1nc2c3c(c(NCCNCCO)ccc31)C(=O)c1ccncc1-2 | 0.2 µg/mL (≈ 0.507 µM) | 206 | T/C (P388 [17]): 194%; TWI (MX1 [18]): 99%
> 100 µg/mL | NCCNc1ccc2c3c(nn2CCO)-c2cnccc2C(=O)c13 | 28.6 µg/mL (≈ 88.4 µM) | >3.5 | T/C (P388 [19]): 106%
> 100 µg/mL | NCCn1nc2c3c(c(NCCN4CCOCC4)ccc31)C(=O)c1ccncc1-2 | 1.76 µg/mL (≈ 4.48 µM) | >57 | T/C (P388 [7]): 129%; TWI (MX1 [10]): 32%
10.2 µg/mL (≈ 30.3 µM) | CNCCNc1ccc2c3c(nn2CCN)-c2cnccc2C(=O)c13 | 0.21 µg/mL (≈ 0.624 µM) | 49 | TWI (MX1 [20]): 70%; T/C (P388 [21]): 153%
53 µg/mL (≈ 97.5 µM) | COc1cccc2c1C(=O)c1c(O)c3c(c(O)c1C2=O)C[C@@](O)(C(=O)CO)C[C@@H]3O[C@H]1C[C@H](N)[C@H](O)[C@H](C)O1 [DOXORUBICIN] | 0.58 µg/mL (≈ 1.07 µM) | 91.3 | TWI (MX1 [22]): 64%; T/C (P388 [23]): 200%
> 100 µg/mL | CNCCNc1ccc2c3c(nn2CCNCCO)-c2cnccc2C(=O)c13 [NORTOPIXANTRONE] | 0.54 µg/mL (≈ 1.42 µM) | >185 | T/C (P388 [26]): 167%; TWI (MX1 [27]): 96%

SMILES | IC50 (LoVo/Dx (Homo sapiens)) | IC50 (LoVo [1]) | RI (LoVo [2]) | other results
O=C1c2c(O)ccc(O)c2C(=O)c2c(NCCNCCO)ccc(NCCNCCO)c21 [MITOXANTRONE] | 0.67 µg/mL (≈ 1.51 µM) | 0.024 µg/mL (≈ 0.054 µM) | 28 | T/C (P388 [24]): 197%; TWI (MX1 [25]): 57%
